# Source: PubChem BioAssay
# An excerpt weighted towards active compounds, which were near 2.4% of everything screened.
# SIAE inh = blocks human sialic acid acetylesterase; SIAE FP-Rh probe binding, fluorescence polarization; 370,000 compounds, 0.69% hits; inhibition, % at 9.66 µM; Q9HAT2;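 active = inhibition above a cutoff: mean of compounds within the control limits plus 3 SD of those, cut at about 17% in these data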
# TDP2 inh = blocks human TDP2 phosphodiesterase activity | recombinant TDP2, T5PNP hydrolysis, p-nitrophenol absorbance 415 nm | 370,000 compounds, 0.34% hits | AID 720702 | inhibition, % at 12.8 µM | O95551;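 active = inhibition above the mean of all tested compounds plus 3 SD, set per campaign, cut at about 25% in these data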
#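 test system = human TDP2 enzyme | input = TDP2 enzyme at 120 nM final | medium = 50 mM Tris-HCl pH 7.5 with Mg2+, KCl, DTT, BSA | also added = T5PNP substrate, 5 mM | times = 2 h at 37 °C | technique = epi absorbance | benchmarks = high control without enzyme, low control DMSO plus TDP2 | replication = each compound tested once, singlicate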
# Apaf-1 inh = human Apaf-1 inhibition; O14727; reconstituted apoptosome caspase-3 activity, DEVD-Rh110 fluorescence; inhibition, % at 20 µM; 330,000 compounds, 0.71% hits; active = inhibition of at least 40% at 20 µM
#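 Assay system – apoptosome proteins · Medium – Hepes buffer, pH 7.5 · Also added – cytochrome c with DEVD-Rh110 · Timing – 30 min compound preincubation, 50 min activation, room temperature · Detection – Rh110 fluorescence, excitation 480 nm, emission 540 nm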
# GSTO1 counter = counter-screen for RBBP9 inhibitors: inhibitors of human GSTO1. P78417. recombinant GSTO1, activity-based probe fluorescence polarization. inhibition, % at 5.96 µM. 300,000 compounds, 1.1% hits. AID 1974;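 active = inhibition above the campaign mean inhibition plus 3 SD, cut at about 35% in these data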
# TCR-CD3 inh = inhibitors of human TCR-CD3 interaction. AID 651800. TAMRA-labeled TCR probe fluorescence, biochemical. 360,000 compounds, 0.37% hits. inhibition, % at 9.4 µM; in the data active = inhibition above about 19%;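 note: recombinant mutant TCR 2C K166C tagged with TAMRA read by polarization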
# PAD4 FP inh = inhibitors of human PAD4; recombinant PAD4, RCA probe fluorescence polarization; inhibition, % at 6.36 µM; 330,000 compounds, 0.41% hits;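 active = percent inhibition above a cutoff equal to the mean of all tested compounds plus 3 SD, cut at about 15% in these data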
# Target sequence (Q9UM07 whole entry, looked up): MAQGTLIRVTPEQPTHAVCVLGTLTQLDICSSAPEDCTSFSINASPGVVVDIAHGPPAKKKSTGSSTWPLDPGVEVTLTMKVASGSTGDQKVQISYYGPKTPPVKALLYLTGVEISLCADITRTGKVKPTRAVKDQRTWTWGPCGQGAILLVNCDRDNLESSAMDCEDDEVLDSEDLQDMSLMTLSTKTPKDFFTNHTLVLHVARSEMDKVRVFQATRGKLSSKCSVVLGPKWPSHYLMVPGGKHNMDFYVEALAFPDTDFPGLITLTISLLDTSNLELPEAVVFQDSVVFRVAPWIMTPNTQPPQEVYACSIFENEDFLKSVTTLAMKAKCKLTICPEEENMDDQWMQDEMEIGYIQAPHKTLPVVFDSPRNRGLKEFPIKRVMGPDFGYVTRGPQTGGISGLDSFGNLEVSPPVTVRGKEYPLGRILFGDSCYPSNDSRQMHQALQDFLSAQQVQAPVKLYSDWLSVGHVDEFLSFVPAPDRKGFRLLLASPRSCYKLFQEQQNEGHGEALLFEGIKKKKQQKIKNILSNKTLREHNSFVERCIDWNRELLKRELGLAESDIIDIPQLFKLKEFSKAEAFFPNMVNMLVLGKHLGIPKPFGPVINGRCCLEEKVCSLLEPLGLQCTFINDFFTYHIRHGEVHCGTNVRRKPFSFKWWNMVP
# GSTO1 confirm = GSTO1 (human) inhibition, confirmation | inhibition, % at 5.96 µM | recombinant GSTO1, probe fluorescence polarization | shares compounds with GSTO1 counter | AID 2176 | 2,400 compounds, 54% hits;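 active = inhibition above the primary screen's cutoff, its mean inhibition plus 3 SD, cut at about 35% in these data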;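 note: loss of polarization as inhibitors block binding of rhodamine sulfonate ester activity probe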
# PAD4 confirm = confirmation of human PAD4 inhibitors; recombinant PAD4, RCA probe fluorescence polarization; inhibition, % at 6.36 µM; shares compounds with PAD4 FP inh; 1,200 compounds, 28% hits;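 active = mean inhibition across replicates above the hit cutoff set by the earlier primary screen, cut at about 15% in these data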;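 note: inhibitors block active-site labeling by the probe so polarization falls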
# Apaf-1 inh conf = confirmation of Apaf-1 inhibitors. shares compounds with Apaf-1 inh. reconstituted apoptosome, caspase-3 DEVD-Rh110 fluorescence. inhibition, % at 20 µM. 1,800 compounds, 25% hits;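 active = mean inhibition of at least 40% at 20 µM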
# Rh110 quench = interferes with Rh110 fluorescence, flagging false Apaf-1 inhibitors. shares compounds with Apaf-1 inh. Rh110 fluorescence interference, quenched caspase reaction. activation (fluorescence interference), % at 20 µM. 1,800 tested, under 10 active. AID 504615;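 active = signal rise of 40% or more at 20 µM, treated as a fluorescence artifact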
# Apaf1 inh interf = counter-screen for Apaf-1 inhibitors: fluorescence interference, dose response; shares compounds with Apaf-1 inh; fluorescence interference counterscreen, Apaf-1 assay format; IC50, µM; 460 tested, under 10 active; AID 588538; call rule not given here
# Numbers stand for hits; n = inactive; x = no result shown.
SMILES,SIAE inh,TDP2 inh,Apaf-1 inh,GSTO1 counter,TCR-CD3 inh,PAD4 FP inh,GSTO1 confirm,Apaf-1 inh conf,Rh110 quench,Apaf1 inh interf,others
N#Cc1ccc(-c2nc3c4ccccc4ccn3c2Cc2ccccc2C(F)(F)F)cc1,n,n,x,x,n,x,x,x,x,x,
CC1(C)N([O-])c2cc([N+](=O)[O-])ccc2[N+]1=O,n,n,66.4,81.9,n,30.1,42.0,69.6,n,n,PAD4 confirm=15.1
CN1c2ccccc2C(C)(C)C12CC(c1ccc(Cl)c(S(=O)(=O)N3CCCC3)c1)=NO2 (stereo not drawn),x,x,n,n,x,n,x,x,x,x,
COc1ccccc1CNC(=O)COc1cccnc1[N+](=O)[O-],n,n,n,n,n,n,x,x,x,x,
COc1ccc(NC(=O)c2ccccc2NC(=O)NC2CCCCC2)cc1,n,n,n,n,n,n,x,x,x,x,
COC(=O)c1ccc(OC(=O)CCN2c3ccccc3Sc3ccccc32)cc1,n,n,n,n,n,n,x,x,x,x,
CCc1ccc(CNc2ccc(O)cc2)cc1,x,x,95.9,85.6,x,14.9,n,40.7,n,n,PAD4 confirm=n
CC1=NN(c2ccc(Br)cc2)C(=O)/C1=C/c1cccs1,n,n,96.0,45.4,n,n,n,n,n,x,
O=C1C(=O)c2ccc(-c3ccccc3)cc2-c2ccccc21,n,n,98.1,87.4,n,n,90.6,99.7,n,n,
Cc1[nH][nH]c(=O)c1C(c1ccc(-c2cccc(Cl)c2)o1)c1c(C)[nH][nH]c1=O,x,x,87.4,71.7,x,43.9,57.2,41.1,n,n,PAD4 confirm=35.5
CC1=NN(c2ccc(C)cc2)C(=O)/C1=C\c1ccc(Br)s1,n,n,89.1,39.7,n,21.2,n,n,n,x,PAD4 confirm=40.5
O=C(NC1CC1)C1=C[C@@H](c2coc3ccccc3c2=O)C[C@@H](OCCCCO)O1,n,n,n,n,n,n,x,x,x,x,
Cc1[nH]n(-c2ccccc2)c(=O)c1C(c1cccc([N+](=O)[O-])c1)c1c(C)[nH]n(-c2ccccc2)c1=O,n,89.6,64.1,52.2,n,30.0,n,n,n,x,PAD4 confirm=n
CC1=NN(c2ccc(C(F)(F)F)cn2)C(=O)C1,n,n,62.0,44.2,n,n,n,61.2,n,n,
Cn1c(-c2ccc(C=O)s2)nc2ccccc21,n,n,n,n,n,n,x,x,x,x,
CN(C)/C=N/c1ncc(-c2ncc(C(F)(F)F)cc2Cl)cn1,n,n,n,n,n,n,x,x,x,x,
CCc1ccc(S(=O)(=O)/N=C2\C=C(Nc3ccc(O)cc3)C(=O)c3ccccc32)cc1,x,x,95.1,87.0,x,51.8,87.1,95.9,n,n,PAD4 confirm=49.7
COc1ccc(NCC(=O)n2c(C)c(C)c3ccccc32)cc1,n,n,n,n,n,n,x,x,x,x,
C=CCN(CC=C)Cc1c(O)ccc2c1oc(=O)c1ccccc12,n,n,46.8,54.8,n,n,n,41.2,n,n,
COc1ccccc1NC(=O)NNC(=O)c1ccc2ccccc2c1,n,n,n,x,n,x,x,x,x,x,
CC(C)CCn1c(N)c(S(=O)(=O)c2cccs2)c2nc3ccccc3nc21,n,n,51.2,57.2,n,63.0,n,n,n,x,PAD4 confirm=n
CCCn1c(SCC(=O)Nc2c(CC)cccc2CC)nnc1C(C)C,n,n,n,n,n,n,x,x,x,x,
COc1ccc(-c2c(-c3cc(OC)cc(OC)c3)n(C)c3ccc(Br)cc23)cc1,n,n,n,x,n,n,x,x,x,x,
O=C1C(Cl)=C(NCCN2CCCCC2)C(=O)c2ccccc21,x,x,67.8,70.8,x,n,52.2,79.3,n,n,
O=C(O)CCc1nn2c3ccccc3n(CCO)c2nc1=O,n,n,n,n,n,n,x,x,x,x,
SMILES,SIAE inh,TDP2 inh,Apaf-1 inh,GSTO1 counter,TCR-CD3 inh,PAD4 FP inh,GSTO1 confirm,Apaf-1 inh conf,Rh110 quench,Apaf1 inh interf,others
COc1cc(Cl)c(C)cc1NC(=O)COC(=O)C1=COCCO1,n,n,n,n,n,n,x,x,x,x,
CC(C)c1ccc(S(=O)(=O)Nc2ccc(-n3cnnn3)cc2)cc1,n,n,n,x,n,x,x,x,x,x,
COC(=O)Cc1c([C@H](C)[C@@H](OC)c2ccccc2Br)nnn1Cc1ccccc1,n,n,x,x,n,x,x,x,x,x,
Cc1cc(C)c(S(=O)(=O)/N=C2\C=C(Nc3ccc(C(=O)O)cc3)C(=O)c3ccccc32)c(C)c1,18.3,84.0,88.7,85.0,n,52.5,88.6,91.6,n,n,PAD4 confirm=40.0
O=C1NC(=S)N/C1=C/c1cc2c(cc1[N+](=O)[O-])OCO2,n,n,88,83,n,n,n,81,n,n,
CCOC(=O)c1c(C)oc2c1c(C=NCCC(=O)O)c(O)c1ccccc12,n,n,81.0,43.2,n,n,47.0,59.3,n,n,
C=CCOc1c(Cl)cc(CNc2ccc(N(C)C)cc2)cc1OC,n,n,63.8,76.7,n,24.6,n,n,n,x,PAD4 confirm=n
COc1ccc(Nc2ccc3c(c2)=NC2(CCCCC2)[N+]=3[O-])cc1,n,n,79.7,53.6,n,n,n,70.0,n,n,
CCOC(=O)C1=C(C)c2ccccc2OC1(CC)C(=O)OCC (stereo not drawn),n,n,n,x,n,n,x,x,x,x,
Cc1c(C(=O)c2ccc(F)cc2F)c2ccccn2c1CCC#N,n,n,62.7,39.1,n,n,n,n,n,x,
COc1ccc(S(=O)(=O)Nc2ccc(N(C)C(C)=O)cc2)cc1,n,n,n,n,n,n,x,x,x,x,
O=C(O)c1ccccc1SC1CC(=O)N(c2ccccc2)C1=O (stereo not drawn),n,n,n,n,n,n,x,x,x,x,
Cc1cccc(C)c1NC(=O)CSc1nnc(-c2ccco2)c(-c2ccco2)n1,x,x,41.7,58.4,x,n,39.6,n,n,x,
COc1ccc(F)cc1-c1cc(C(=O)NCc2ccc(F)cc2)[nH]n1,n,n,x,x,n,x,x,x,x,x,
COc1cccc(C(=O)NNC(=O)C(=O)N2CCCCC2)c1,n,n,n,n,n,n,x,x,x,x,
CCOC(=O)c1c(C)n(-c2ccc(C)cc2)c2c(C(C(C)=O)C(=O)O)c(Br)c(O)c(O)c12 (stereo not drawn),n,n,49.6,64.3,n,n,n,62.3,n,n,
O=C(Nc1cccc(C(F)(F)F)c1)c1ccc2nc(-c3ccco3)c(-c3ccco3)nc2c1,n,n,65.8,49.7,n,n,n,43.6,n,n,
CCNC1=C(Cl)C(=O)c2ccccc2C1=O,n,n,51.3,69.5,n,n,n,n,n,x,
